Results on three compounds are retold here after ChEMBL document CHEMBL1649455, “Antimicrobial susceptibility and mechanisms of resistance in Shigella and Salmonella isolates from children under five years of age with diarrhea in rural Mozambique” (2009).

Assay [1] has as its system Shigella sonnei. Kind of assay: Antimicrobial activity against Shigella sonnei assessed as resistant isolates by disk diffusion method. The format is functional. An outline of the steps: (§1)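 Isolates came from rectal swabs of children under five seen at MDH between July 2001 and July 2003. There were 109 Shigella and 40 Salmonella. Swabs were cultured on MacConkey, Salmonella-Shigella and XLD agars. Identity was confirmed biochemically and by API-20E. Shigella serogroups were assigned by slide agglutination. Salmonella serotypes were assigned with somatic and flagellar antisera.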

Assay [2] has as its system Salmonella sp. Kind of assay: Antimicrobial activity against Salmonella spp. harboring oxa-2-like gene assessed as resistant isolates by disk diffusion method. The format is functional. A general note: A growth-free zone around the sample is the usual read-out of agar diffusion tests.
The next assay relates to Salmonella typhimurium. The experiment in a line: Antimicrobial activity against Salmonella enterica serovar Typhimurium assessed as resistant isolates by disk diffusion method. It counts as functional, Salmonella enterica subsp. enterica serovar Typhimurium. Put shortly: as §1
The test system of assay [3] is Shigella flexneri. The experiment in a line: Antimicrobial activity against Shigella flexneri harboring carb-like gene assessed as resistant isolates by disk diffusion method. The format is functional. Put shortly:
(§2)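 Resistance genes were sought by PCR in isolates fully resistant to the matching antibiotic. One colony was boiled 10 min in water to make template. PCR used […] each primer, 0.4 mM dNTPs and Taq, for 30 cycles of 94°C 1 min, primer-specific annealing 1 min and 72°C 1 min, then 72°C for 10 min. Products were run on 1.5% agarose gels with ethidium bromide.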

In assay [4] the test system is Shigella flexneri. Kind of assay: Antimicrobial activity against Shigella flexneri harboring oxa-2-like gene assessed as resistant isolates by disk diffusion method. It counts as functional. An outline of the steps: as §2
The subject of another assay is Salmonella enterica. Kind of assay: Antimicrobial activity against Salmonella enterica clinical isolates assessed as resistant isolates by disk diffusion method. It counts as functional. Put shortly:
as §1

Assay [5] deals with Shigella flexneri. The experiment in a line: Antimicrobial activity against Shigella flexneri harboring shv-like gene assessed as resistant isolates by disk diffusion method. The format is functional.
Assay [6] in a line: Antimicrobial activity against Salmonella enterica serovar Infantis assessed as resistant isolates by disk diffusion method. It counts as functional, Salmonella enterica subsp. enterica serovar Infantis. Put shortly: as §1
Assay [7] can be described thus: Antimicrobial activity against Salmonella enterica serovar Virchow assessed as resistant isolates by disk diffusion method. The format is functional, Salmonella enterica subsp. enterica serovar Virchow. An outline of the steps:
as §1

The test system of assay [8] is Shigella flexneri. The experiment in a line: Antimicrobial activity against Shigella flexneri harboring oxa-5-like gene assessed as resistant isolates by disk diffusion method. It counts as functional. An outline of the steps:
as §2

The subject of assay [9] is Shigella flexneri. Kind of assay: Antimicrobial activity against Shigella flexneri harboring tem-like gene assessed as resistant isolates by disk diffusion method. It counts as functional.
For assay [10], the system named is Shigella flexneri. Kind of assay: Antimicrobial activity against Shigella flexneri assessed as resistant isolates by disk diffusion method. The format is functional. An outline of the steps: as §1
Assay [11] deals with Salmonella sp. The experiment in a line: Antimicrobial activity against Salmonella spp. harboring oxa-1-like gene assessed as resistant isolates by disk diffusion method. It counts as functional. An outline of the steps:
as §2

Assay [12] relates to Salmonella sp. Kind of assay: Antimicrobial activity against Salmonella spp. harboring tem-like gene assessed as resistant isolates by disk diffusion method. The format is functional.
In assay [13] the test system is Salmonella sp. Kind of assay: Antimicrobial activity against Salmonella spp. harboring carb-like gene assessed as resistant isolates by disk diffusion method. It counts as functional. An outline of the steps:
as §2

For assay [14], the system named is Salmonella sp. Kind of assay: Antimicrobial activity against Salmonella spp. harboring shv-like gene assessed as resistant isolates by disk diffusion method. It counts as functional. An outline of the steps:
as §2

The subject of assay [15] is Salmonella sp. The experiment in a line: Antimicrobial activity against Salmonella spp. harboring oxa-5-like gene assessed as resistant isolates by disk diffusion method. The format is functional. Put shortly:
as §2

Assay [16] relates to Shigella flexneri. Kind of assay: Antimicrobial activity against Shigella flexneri harboring oxa-1-like gene assessed as resistant isolates by disk diffusion method. It counts as functional. An outline of the steps:
as §2

For assay [17], the system named is Shigella sonnei. The experiment in a line: Antimicrobial activity against Shigella sonnei harboring tetG gene assessed as resistant isolates by disk diffusion method. It counts as functional. Put shortly: as §2
For assay [18], the system named is Shigella flexneri. Kind of assay: Antimicrobial activity against Shigella flexneri harboring tetA gene assessed as resistant isolates by disk diffusion method. It counts as functional.
Assay [19] relates to Shigella flexneri. Kind of assay: Antimicrobial activity against Shigella flexneri harboring tetB gene assessed as resistant isolates by disk diffusion method. It counts as functional.
In assay [20] the test system is Shigella sonnei. The experiment in a line: Antimicrobial activity against Shigella sonnei harboring tetA gene assessed as resistant isolates by disk diffusion method. It counts as functional.
Assay [21] concerns Salmonella sp. Kind of assay: Antimicrobial activity against Salmonella spp. harboring tetB gene assessed as resistant isolates by disk diffusion method. It counts as functional.
For assay [22], the system named is Salmonella sp. Kind of assay: Antimicrobial activity against Salmonella spp. harboring tetG gene assessed as resistant isolates by disk diffusion method. The format is functional.
Assay [23] has as its system Salmonella sp. The experiment in a line: Antimicrobial activity against Salmonella spp. harboring tetA gene assessed as resistant isolates by disk diffusion method. It counts as functional.
For assay [24], the system named is Shigella flexneri. The experiment in a line: Antimicrobial activity against Shigella flexneri harboring tetG gene assessed as resistant isolates by disk diffusion method. The format is functional. Put shortly:
as §2

Assay [25] has as its system Shigella sonnei. The experiment in a line: Antimicrobial activity against Shigella sonnei harboring tetB gene assessed as resistant isolates by disk diffusion method. It counts as functional. Put shortly: as §2
In assay [26] the test system is Shigella flexneri. Kind of assay: Antimicrobial activity against Shigella flexneri harboring floR-like gene assessed as resistant isolates by disk diffusion method. The format is functional. Put shortly:
as §2

Assay [27] concerns Salmonella sp. Kind of assay: Antimicrobial activity against Salmonella spp. harboring CAT gene assessed as resistant isolates by disk diffusion method. It counts as functional.
The subject of assay [28] is Shigella flexneri. The experiment in a line: Antimicrobial activity against Shigella flexneri harboring cmlA-like gene assessed as resistant isolates by disk diffusion method. It counts as functional.
Assay [29] relates to Shigella flexneri. The experiment in a line: Antimicrobial activity against Shigella flexneri harboring CAT gene assessed as resistant isolates by disk diffusion method. The format is functional.
Assay [30] relates to Salmonella sp. The experiment in a line: Antimicrobial activity against Salmonella spp. harboring cmlA-like gene assessed as resistant isolates by disk diffusion method. The format is functional.
Assay [31] relates to Salmonella sp. Kind of assay: Antimicrobial activity against Salmonella spp. harboring floR-like gene assessed as resistant isolates by disk diffusion method. It counts as functional.

As to `CC1(C)S[C@@H]2[C@H](NC(=O)[C@H](N)c3ccccc3)C(=O)N2[C@H]1C(=O)O` [AMPICILLIN], the Activity came out at 0% in the assay on Shigella sonnei [1]; 0% in the assay with Salmonella sp. [2]; 67% in the assay with Salmonella typhimurium; 0% in the assay on Shigella flexneri [3]; 5% in the assay on Shigella flexneri [4]; 25% in the assay on Salmonella enterica. Besides, the Activity was 2% with Shigella flexneri [5]; 0% in assay [6]; 0% in [7]; 2% in the assay on Shigella flexneri [8]; 5% with Shigella flexneri [9]; 66% in the assay with Shigella flexneri [10]. The Activity in the assay with Salmonella sp. [11] is reported as 0%; in the assay on Salmonella sp. [12], 70%; in the assay on Salmonella sp. [13] it was 0%; with Salmonella sp. [14], 0%; in the assay on Salmonella sp. [15], 20%; in the assay with Shigella flexneri [16] it was 90%.

In the case of `CN(C)[C@@H]1C(O)=C(C(N)=O)C(=O)[C@@]2(O)C(O)=C3C(=O)c4c(O)cccc4[C@@](C)(O)[C@H]3C[C@@H]12` [TETRACYCLINE], the Activity in the assay on Shigella sonnei [17] came to 36%; in the assay on Shigella flexneri [18], 2%; with Shigella sonnei [1], 93%; in the assay with Salmonella typhimurium, 0%; with Shigella flexneri [19], 98%; in the assay with Shigella sonnei [20] it was 71%. In addition, the Activity with Salmonella sp. [21] is 0%; with Salmonella enterica, 25%; in the assay with Salmonella sp. [22] it was 0%; in the assay with Salmonella sp. [23], 33%; in [6], 0%; in assay [7], 0%. Moreover, the Activity in the assay on Shigella flexneri [24] is listed as 22%; with Shigella flexneri [10], 64%; in the assay on Shigella sonnei [25], 0%.

Turning to `O=C(N[C@H](CO)[C@H](O)c1ccc([N+](=O)[O-])cc1)C(Cl)Cl` [CHLORAMPHENICOL], the Activity amounted to 0% with Shigella flexneri [26]; 67% in the assay with Salmonella sp. [27]; 0% in the assay on Shigella sonnei [1]; 22% in the assay on Salmonella typhimurium; 2% in the assay with Shigella flexneri [28]; 89% in the assay on Shigella flexneri [29]. For the same compound, the Activity in the assay with Salmonella enterica is recorded as 25%; in [6] it was 0%; in [7], 0%; with Shigella flexneri [10], 61%; in the assay with Salmonella sp. [30] it was 33%; in the assay on Salmonella sp. [31] it was 83%.
